Measurements reported in ChEMBL document CHEMBL1240362, “Intrapulmonary pharmacokinetics of S-013420, a novel bicyclolide antibacterial, in healthy Japanese subjects” (Antimicrob Agents Chemother, 2010).

Legend:
[1] = Drug level in alveolar macrophages of healthy human at […], po administered as single dose after 6 hrs; assay type: ADME, organism-based, Macrophage; set-up: route oral; conditions: read-out: Drug uptake
In short: (§1)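 One oral 400 mg suspension dose; four volunteers lavaged at each time (2-24 h). Cell pellet from the pooled 2nd-4th aspirates was counted (hemocytometer, stained cytospin differential). Drug in cell suspension measured by HPLC, divided by AM volume assuming 2.42 μl/10^6 cells. Cmax and Tmax are model-independent, based on mean concentrations at each time.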

[2] = test system: Homo sapiens; assay: Toxicity in healthy human assessed as other cellular fractions in bronchoalveolar fluid at 400 mg, po administered as single dose after 4 hrs; conditions: in vivo
[3] = test system: Homo sapiens; assay: Toxicity in healthy human assessed as other cellular fractions in bronchoalveolar fluid at […], po administered as single dose after 10 hrs; assay type: organism-based, Lung; set-up: route oral; conditions: in vivo
In short: (§2)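 Healthy Japanese male never-smokers, aged 20 to 45 years with normal BMI, got one open-label oral 400 mg suspension dose. Four subjects per time group had one fiber-optic bronchoscopic BAL at the assigned post-dose time. The first aliquot was discarded and the last three were pooled. BAL fluid was held on ice and spun at 400 × g for 5 min at 4°C. Pellet cells were counted by hemocytometer, with a differential count on a stained cytocentrifuge preparation.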

[4] = Drug level in alveolar macrophages of healthy human at […], po administered as single dose after 8 hrs; assay type: ADME, organism-based, Macrophage; set-up: route oral; conditions: read-out: Drug uptake; in short: as §1
[5] = Ratio of drug level in epithelial lining fluid to plasma in healthy human at 400 mg, po administered as single dose after 10 hrs
[6] = Ratio of drug level in alveolar macrophages to plasma in healthy human at 400 mg, po administered as single dose after 2 hrs
[7] = test system: Homo sapiens; assay: Toxicity in healthy human assessed as lymphocytes count in bronchoalveolar fluid at […], po administered as single dose after 2 hrs; assay type: organism-based, Lung; set-up: route oral; conditions: in vivo; in short: as §2
[8] = Drug level in epithelial lining fluid of healthy human at […], po administered as single dose after 8 hrs; assay type: ADME, organism-based; set-up: route oral; conditions: read-out: Drug uptake
In short: (§3)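 Four healthy male volunteers per BAL time (2-24 h) after one oral 400 mg suspension dose. Single bronchoscopic lavage; first aliquot discarded, next three pooled. Supernatant separated at 400 × g, 5 min, 4°C, and drug assayed by LC/MS/MS. ELF level = CBAL × urea plasma/urea BAL, with urea corrected for blood contamination via RBC ratio. PK parameters are model-independent, based on the mean concentration at each time.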

[9] = Drug level in alveolar macrophages of healthy human at […], po administered as single dose after 24 hrs; assay type: ADME, organism-based, Macrophage; set-up: route oral; conditions: read-out: Drug uptake; in short: as §1
[10] = Drug level in alveolar macrophages of healthy human at […], po administered as single dose after 12 hrs; assay type: ADME, organism-based, Macrophage; set-up: route oral; conditions: read-out: Drug uptake; in short: as §1
[11] = Plasma concentration in healthy human at […], po after 8 hrs; assay type: ADME, organism-based; set-up: route oral
In short: (§4)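 Healthy nonsmoking Japanese men, 20-45 y, given one oral 400 mg suspension dose. Blood drawn at 0-72 h, spun at 1,600 × g for 10 min at 4°C, plasma kept at −20°C. Drug measured by validated LC/MS/MS, linear 0.005-5 μg/ml. Values are mean ± SD, n = 28. Cmax, Tmax and t1/2,z are model-independent; AUC0-24 by trapezoidal method.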

[12] = Ratio of AUC (0 to 24 hrs) in […] healthy epithelial lining fluid to MIC90 for Streptococcus pneumoniae; assay type: functional
[13] = Drug level in epithelial lining fluid of healthy human at […], po administered as single dose after 10 hrs; assay type: ADME, organism-based; set-up: route oral; conditions: read-out: Drug uptake; in short: as §3
[14] = test system: Homo sapiens; assay: Toxicity in healthy human assessed as alveolar macrophage count in bronchoalveolar fluid at 400 mg, po administered as single dose after 12 hrs; conditions: in vivo
[15] = Tmax in plasma of healthy human at 400 mg, po administered as single dose
[16] = Plasma concentration in healthy human at […], po after 24 hrs; assay type: ADME, organism-based; set-up: route oral; in short: as §4
[17] = Ratio of AUC (0 to 24 hrs) in plasma of healthy human to MIC90 for erythromycin-susceptible Staphylococcus aureus; assay type: functional
[18] = Ratio of AUC (0 to 24 hrs) in […] healthy epithelial lining fluid to MIC90 for erythromycin-susceptible Staphylococcus aureus; assay type: functional
[19] = test system: Homo sapiens; assay: Toxicity in healthy human assessed as alveolar macrophage count in bronchoalveolar fluid at 400 mg, po administered as single dose after 24 hrs; conditions: in vivo
[20] = Ratio of drug level in epithelial lining fluid to plasma in healthy human at 400 mg, po administered as single dose after 24 hrs
[21] = Ratio of AUC (0 to 24 hrs) in plasma of healthy human to MIC90 for Moraxella catarrhalis; assay type: functional
[22] = Ratio of drug level in epithelial lining fluid to plasma in healthy human at […] administered as single dose after 8 hrs; assay type: ADME, organism-based; set-up: route oral; conditions: po
In short: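 For each subject, ELF or AM drug level after the single oral 400 mg dose is divided by the plasma level sampled at the BAL time (2-24 h). Ratios are summarized per four-subject group.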

concentration at 6 h [1]: 100000 ng/mL | concentration at 8 h [4]: 125000 ng/mL | Kp at 10 h [5]: 23.2 | Kp at 2 h [6]: 93 | concentration at 8 h [8]: 11400 ng/mL | concentration at 24 h [9]: 68000 ng/mL | concentration at 12 h [10]: 176000 ng/mL | concentration at 8 h [11]: 441 ng/mL | concentration at 10 h [13]: 10000 ng/mL | Tmax [15]: 2.27 h | concentration at 24 h [16]: 315 ng/mL | Kp at 24 h [20]: 21.3 | Kp at 8 h [22]: 25.9
SMILES: CC[C@H]1OC(=O)[C@H](C)C(=O)[C@H](C)[C@@H](O[C@@H]2O[C@H](C)C[C@H](N(C)C)[C@H]2O)[C@@]2(C)C[C@@H](C)/C(=N\C(C)=O)[C@H](C)[C@@H](OC/C(=N\OCc3ccc(-n4cccn4)nc3)CO2)[C@]1(C)O [MODITHROMYCIN]
Activity [2]: 0% | Activity [3]: 0.5% | Activity [7]: 15.3% | RatioAUC/MIC [12]: 1699.2 | Activity [14]: 85.9% | RatioAUC/MIC [17]: 41.8 | RatioAUC/MIC [18]: 849.6 | Activity [19]: 89.3% | RatioAUC/MIC [21]: 20.9
